Measured values pooled from the literature.
Lines come from different studies, so protocols differ.
NQO2: Ribosyldihydronicotinamide dehydrogenase [quinone] (NQO2, Homo sapiens, UniProt P16083)
CHRM5: Muscarinic acetylcholine receptor M5 (CHRM5, Homo sapiens, UniProt P08912)
NPSR1: Neuropeptide S receptor (NPSR1, Homo sapiens, UniProt Q6W5P4)
MC4R: Melanocortin receptor 4 (MC4R, Homo sapiens, UniProt P32245)
MAP2K5: Dual specificity mitogen-activated protein kinase kinase 5 (MAP2K5, Homo sapiens, UniProt Q13163)
SLC6A2: Sodium-dependent noradrenaline transporter (SLC6A2, Homo sapiens, UniProt P23975)

| SMILES | target | assay | conditions | endpoint | value |
| --- | --- | --- | --- | --- | --- |
| CN1CCN(C2=Nc3cc(Cl)ccc3Nc3ccccc32)CC1 | NQO2 | enzyme activity, inhibitor |  | Ki | 746 µM |
| CCN(CC)CCCC(C)Nc1cnc(C(=O)Nc2ccc(Cl)c3cccnc23)cn1 (centres unmarked) | CHRM5 | cell-free assay, radioligand |  | Ki | 0.219 µM |
| COc1cccc(C2c3c(ncn(-c4ccc(Br)cc4)c3=N)Oc3ccc4ccccc4c32)c1 (centres unmarked) | NPSR1 | cAMP, antagonist, TR-FRET |  | IC50 | 15.4 µM |
| Clc1ccc2c(c1)N(CCCN1CCN(CCCc3ccccc3)CC1)c1ccccc1S2 | Trypanothione reductase (TPR, Trypanosoma cruzi, UniProt P28593) | enzyme activity, inhibitor, absorbance |  | Ki | 0.331 µM |
| N=c1c2c(ncn1-c1ccccc1)Oc1ccc3ccccc3c1C2c1ccccc1 (centres unmarked) | NPSR1 | calcium signal, antagonist |  | IC50 | 0.69 µM |
| CC[C@@H]1SC2(CCN(C)CC2)NC1=O | CHRM5 | calcium signal, agonist |  | EC50 | 1.08 µM |
| O=C(O)Cc1ccccc1Nc1c(Cl)cccc1Cl | NQO2 | enzyme activity, inhibitor, absorbance |  | Ki | > 1000 µM |
| O=c1ccc2ccccc2o1 | Growth factor receptor-bound protein 2 (GRB2, Homo sapiens, UniProt P62993) | binding, fluorescence |  | Kd | 5.56 µM |
| COc1cccc(C2c3c(ncn(-c4cccc(Cl)c4)c3=N)Oc3ccc4ccccc4c32)c1 (centres unmarked) | NPSR1 | cAMP, antagonist, TR-FRET |  | IC50 | 15.4 µM |
| CCCC[C@H](NC(=O)[C@H](CO)NC(=O)[C@H](Cc1ccc(O)cc1)NC(=O)[C@H](CO)NC(C)=O)C(=O)N[C@@H](CCC(=O)O)C(=O)N[C@@H](Cc1c[nH]cn1)C(=O)N[C@@H](C)C(=O)N[C@@H](CCCNC(=N)N)C(=O)N[C@@H](Cc1c[nH]c2ccccc12)C(=O)NCC(=O)N[C@@H](CCCCN)C(=O)N1CCC[C@H]1C(=O)N[C@H](C(=O)NCC(=O)N[C@@H](CCCCN)C(=O)N[C@@H](CCCCN)C(=O)N[C@@H](CCCNC(=N)N)C(N)=O)C(C)C | MC4R | cAMP, agonist |  | EC50 | 0.257 µM |
| NC(=O)N1c2ccccc2C=Cc2ccccc21 | NQO2 | enzyme activity, inhibitor |  | Ki | > 500 µM |
| Cc1cnc(-c2ccc(-c3ccc(NC(=O)Nc4c(F)cc(F)cc4F)cc3F)c3c2C(=O)NC3)[nH]1 | MAP2K5 | binding, competition with immobilised ligand |  | Kd | 0.0008 µM |
| Cc1cc(Nc2cc3ncccc3c(N[C@@H]3C[C@H]4CC[C@@H](C3)N4CCC#N)n2)n[nH]1 | MAP2K5 | binding, competition with immobilised ligand |  | Kd | 0.065 µM |
| N=c1c2c(ncn1Cc1ccccc1)Oc1ccc3ccccc3c1C2c1ccccc1 (centres unmarked) | NPSR1 | calcium signal, antagonist |  | IC50 | > 30 µM |
| CCCOC(=O)[C@@]12C[C@@H]1[C@@H](n1cnc3c(NC)nc(C#Cc4ccc(Cl)s4)nc31)[C@H](O)[C@@H]2O | SLC6A2 | ligand displacement, radioligand | cell membranes | Ki | > 10 µM |
| COc1ccc(C2c3c(ncn(CCc4ccccc4)c3=N)Oc3ccc4ccccc4c32)cc1OC (centres unmarked) | NPSR1 | calcium signal, antagonist |  | IC50 | > 30 µM |
| CNC(=O)[C@@]12C[C@@H]1[C@@H](n1cnc3c(NC4CC4c4ccccc4)nc(C#Cc4ccccc4)nc31)[C@H](O)[C@@H]2O (mixture of isomers) | SLC6A2 | ligand displacement, radioligand |  | Ki | 2.31 µM |
| CSSc1ccccc1C(=O)O | srtA (Staphylococcus aureus, UniProt Q2FV99) | enzyme activity, inhibitor, fluorescence | pH 7.5 | Ki | 367 µM |
| CC[C@H](C)[C@H](NC(=O)CN)C(=O)N[C@H](C(=O)N[C@@H](CC(N)=O)C(=O)N[C@H](C(=O)N[C@@H](CC(C)C)C(=O)N[C@@H](CCC(N)=O)C(=O)N[C@@H](CCCCN)C(=O)N[C@@H](Cc1ccc(O)cc1)C(=O)N[C@@H](Cc1ccc(O)cc1)C(=O)N[C@@H](CO)C(=O)N[C@@H](CCCNC(=N)N)C(=O)N[C@H](C(=O)N[C@@H](CCCNC(=N)N)C(=O)NCC(=O)NCC(=O)N[C@@H](CCCNC(=N)N)C(=O)N[C@@H](CO)C(=O)N[C@@H](C)C(=O)N[C@H](C(=O)N[C@@H](CC(C)C)C(=O)N[C@@H](CO)C(=O)N[C@H]1CSSC[C@@H](C(=O)N[C@@H](CCCNC(=N)N)C(=O)N[C@@H](CCCNC(=N)N)C(=O)N[C@@H](CCCCN)C(=O)N[C@@H](CCCCN)C(N)=O)NC(=O)[C@H](CO)NC(=O)[C@H](CCCCN)NC(=O)[C@H](CCCNC(=N)N)NC(=O)CNC(=O)[C@H](CCCNC(=N)N)NC(=O)[C@H]([C@@H](C)O)NC(=O)[C@H](CO)NC(=O)[C@H](CO)NC(=O)[C@H](CCCCN)NC(=O)CNC(=O)[C@H]([C@@H](C)CC)NC(=O)[C@H](CCC(N)=O)NC(=O)[C@H](CCC(=O)O)NC(=O)[C@H](CCC(=O)O)NC(=O)[C@H](CCCCN)NC(=O)[C@@H]2CCCN2C(=O)[C@H](CC(C)C)NC1=O)C(C)C)C(C)C)[C@@H](C)O)[C@@H](C)CC | MC4R | ligand displacement in cells |  | Ki | 0.292 µM |
| CC(C)(C)c1cc(CN(C(=O)CN(Cc2ccc(Cl)cc2)S(=O)(=O)c2c(F)c(F)c(F)c(F)c2F)c2ccc(C(=O)O)c(O)c2)cc(C(C)(C)C)c1 | Signal transducer and activator of transcription 1-alpha/beta (STAT1, Homo sapiens, UniProt P42224) | cell-free assay, FP |  | Ki | > 60 µM |
| COc1cccc(C2c3c(ncn(-c4ccccc4Cl)c3=N)Oc3ccc4ccccc4c32)c1 (centres unmarked) | NPSR1 | cAMP, antagonist, TR-FRET |  | IC50 | 12.2 µM |
| Nc1ncnc2c1ncn2[C@@H]1O[C@H](COP(=O)(O)OP(=O)(O)OP(=O)(O)OP(=O)(O)OP(=O)(O)OC[C@H]2O[C@@H](n3cnc4c(N)ncnc43)[C@H](O)[C@@H]2O)[C@@H](O)[C@H]1O | adk (Escherichia coli, UniProt P69441, R131A) | binding, ITC |  | Kd | 0.576 µM |
| COc1ccc(C2c3c(N)nc(Cc4ccccc4)nc3Oc3ccc4ccccc4c32)cc1OC (centres unmarked) | NPSR1 | cAMP, antagonist, TR-FRET |  | IC50 | 77.2 µM |
| Cc1c(S(=O)(=O)O)oc2c1C(=O)C(=O)c1c-2ccc2c1CCCC2(C)C | Cholinesterase (BCHE, Homo sapiens, UniProt P06276) | enzyme activity, inhibitor |  | Ki | > 100 µM |
| CCN(CC)Cc1cc(Nc2ccnc3cc(Cl)ccc23)ccc1O | NQO2 | enzyme activity, inhibitor |  | Ki | 160 µM |
| Nc1ncnc2c1ncn2[C@@H]1O[C@H](COP(=O)(O)OP(=O)(O)OP(=O)(O)O)[C@@H](O)[C@H]1O | dnaA (Escherichia coli, UniProt P03004) | binding |  | Kd | 0.04 µM |
